Test results taken from ChEMBL document CHEMBL1126849, “Synthesis of A-ring fluorinated derivatives of (17 alpha,20E/Z)-[125I]iodovinylestradiols: effect on receptor binding and receptor-mediated target tissue uptake” (J Med Chem, 1993).

How the values were obtained:
Rattus norvegicus [1] = assay: Biodistribution in lungs of immature female rat after 12 hour administration of 3 micro Ci (111 kBq) in the absence of 60 microg estradiol; format: ADME, organism-based, Lung; settings: in vivo
Summary of the method: (§1)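 Immature female Long Evans rats (21–24 days, 45–70 g), three to five per group, given 125I-labeled steroid (3 μCi, 111 kBq) by lateral tail vein without anesthesia. Vehicle: ethanol diluted in saline with 1% Tween-80, final ethanol 9%, 0.22 μm filtered. +E2 groups received 60 μg unlabeled estradiol co-injected. Killed under ether at set times; tissues KCl-washed, blotted, weighed, gamma counted; %ID/g, mean with SE.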

Rattus norvegicus [2] = assay: Biodistribution in thyroid of immature female rat after 1 hr administration of 3 micro Ci (111 kBq) in the absence of 60 microg estradiol; format: ADME, organism-based, Thyroid gland; settings: in vivo; summary of the method: as §1
Rattus norvegicus [3] = assay: Biodistribution in uterus of immature female rat after 1 hr administration of 3 micro Ci (111 kBq) in the presence of (+E2); format: ADME, organism-based; settings: in vivo
Summary of the method: (§2)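 Immature female Long Evans rats (21–24 days, 45–70 g), 3–5 per group, unanesthetized in retention cages, given 3 μCi (111 kBq) 125I-labeled steroid by lateral tail vein. Vehicle: ethanol diluted with saline containing 1% Tween-80, final ethanol 9%. +E2 group co-injected 60 μg unlabeled estradiol (1 h only). Killed under ether; tissues KCl-washed, weighed, gamma-counted. Output: %ID/g (mean, SE) and uterus to blood or nontarget (muscle, spleen, lungs) ratios.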

Rattus norvegicus [4] = assay: Biodistribution in blood of immature female rat after 1 hr administration of 3 micro Ci (111 kBq) in the absence of 60 microg estradiol; format: ADME, organism-based; settings: in vivo
Summary of the method: (§3)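 Immature female Long Evans rats (21–24 days, 45–70 g), unanesthetized in retention cages, given 3 µCi (111 kBq) 125I-labeled steroid i.v. via lateral tail vein. Vehicle was ethanol diluted in saline containing 1% Tween-80, giving 9% ethanol final. The blocking group received 60 µg unlabeled estradiol co-injected. Rats were killed under ether by axillary bleeding, and tissues were KCl-washed and gamma-counted. Data are %ID/g, mean ± SE, n=3–5.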

Rattus norvegicus [5] = assay: Biodistribution in uterus of immature female rat after 3 hour administration of 3 micro Ci (111 kBq) in the absence of 60 microg estradiol; format: ADME, organism-based; settings: in vivo; summary of the method: as §2
Rattus norvegicus [6] = assay: Biodistribution in lungs of immature female rat after 1 hr administration of 3 micro Ci (111 kBq) in the presence of (+E2); format: ADME, organism-based, Lung; settings: in vivo; summary of the method: as §3
Rattus norvegicus [7] = assay: Biodistribution in lungs of immature female rat after 5 hour administration of 3 micro Ci (111 kBq) in the absence of 60 microg estradiol; format: ADME, organism-based, Lung; settings: in vivo; summary of the method: as §1
Rattus norvegicus [8] = assay: Biodistribution in thyroid of immature female rat after 3 hour administration of 3 micro Ci (111 kBq) in the absence of 60 microg estradiol; format: ADME, organism-based, Thyroid gland; settings: in vivo; summary of the method: as §1
Rattus norvegicus [9] = assay: Biodistribution in muscle of immature female rat after 5 hour administration of 3 micro Ci (111 kBq) in the absence of 60 microg estradiol; format: ADME, organism-based, Muscle tissue; settings: in vivo; summary of the method: as §1
[10] = target: Estrogen receptor (Mus musculus) (UniProt O08537+P19785); assay: Relative binding affinity (RBA) against murine cytoplasmic estrogen receptor incubated at 0-4 degree Celsius for 18 hours; format: protein assay
Chain of Estrogen receptor (Mus musculus) (O08537 whole entry, looked up): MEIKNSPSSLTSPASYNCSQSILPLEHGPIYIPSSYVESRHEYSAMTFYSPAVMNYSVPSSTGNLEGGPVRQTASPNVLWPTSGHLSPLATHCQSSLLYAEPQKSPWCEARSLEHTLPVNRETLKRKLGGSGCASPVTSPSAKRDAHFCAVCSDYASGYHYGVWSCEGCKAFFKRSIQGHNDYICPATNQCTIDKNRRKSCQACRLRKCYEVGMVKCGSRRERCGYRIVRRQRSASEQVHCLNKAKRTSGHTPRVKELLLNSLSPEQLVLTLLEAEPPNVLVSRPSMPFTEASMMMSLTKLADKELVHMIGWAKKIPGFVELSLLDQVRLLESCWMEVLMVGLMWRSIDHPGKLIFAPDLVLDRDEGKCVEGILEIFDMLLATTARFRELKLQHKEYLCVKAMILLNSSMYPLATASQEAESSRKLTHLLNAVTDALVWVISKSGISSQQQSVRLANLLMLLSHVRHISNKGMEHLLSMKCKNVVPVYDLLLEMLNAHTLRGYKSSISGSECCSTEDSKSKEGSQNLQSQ
Chain of Estrogen receptor (Mus musculus) (P19785 whole entry, looked up): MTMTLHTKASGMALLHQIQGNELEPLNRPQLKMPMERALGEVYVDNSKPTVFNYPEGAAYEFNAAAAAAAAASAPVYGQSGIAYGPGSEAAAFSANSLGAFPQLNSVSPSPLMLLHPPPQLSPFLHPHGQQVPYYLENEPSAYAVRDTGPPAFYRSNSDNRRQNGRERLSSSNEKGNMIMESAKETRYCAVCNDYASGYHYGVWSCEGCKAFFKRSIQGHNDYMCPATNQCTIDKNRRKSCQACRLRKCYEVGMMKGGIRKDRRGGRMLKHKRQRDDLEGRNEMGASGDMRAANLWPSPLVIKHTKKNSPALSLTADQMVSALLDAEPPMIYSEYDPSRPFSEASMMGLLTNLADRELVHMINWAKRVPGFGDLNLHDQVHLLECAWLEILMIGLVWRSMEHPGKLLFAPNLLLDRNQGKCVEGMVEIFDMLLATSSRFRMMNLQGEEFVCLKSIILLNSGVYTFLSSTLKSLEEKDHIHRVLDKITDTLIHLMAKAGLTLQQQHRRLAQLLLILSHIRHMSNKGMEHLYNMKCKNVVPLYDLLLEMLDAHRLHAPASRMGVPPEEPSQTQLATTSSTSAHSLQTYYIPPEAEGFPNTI
Summary of the method: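 Competitive binding on murine uterine cytoplasmic extract with 20 nM [3H]estradiol and competitor steroids at 2 nM–20 μM, incubated 18 h at 0–4 °C. RBA = 100 × ratio of […] concentration giving 50% competition for specific binding. Mean of three experiments with SD.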

Rattus norvegicus [11] = assay: Biodistribution in kidney of immature female rat after 3 hour administration of 3 micro Ci (111 kBq) in the absence of 60 microg estradiol; format: ADME, organism-based; settings: in vivo; summary of the method: as §3
Rattus norvegicus [12] = assay: Biodistribution in kidney of immature female rat after 5 hour administration of 3 micro Ci (111 kBq) in the absence of 60 microg estradiol; format: ADME, organism-based; settings: in vivo; summary of the method: as §3
Rattus norvegicus [13] = assay: Biodistribution in uterus / spleen, muscle, lungs of immature female rat after 1 hr administration of 3 micro Ci (111 kBq) in the presence of (+E2); format: ADME, organism-based; settings: in vivo
Summary of the method: (§4)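 Same in vivo procedure: immature female Long Evans rats (21–24 days), three to five per group, 3 μCi (111 kBq) tracer i.v. via tail vein in 9% ethanol/saline/1% Tween-80, ± 60 μg estradiol co-injected at 1 h. Uterus %ID/g (gamma counting) divided by blood, or by nontarget organ (muscle, spleen, lungs), %ID/g to give ratios.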

Rattus norvegicus [14] = assay: Biodistribution in uterus of immature female rat after 12 hour administration of 3 micro Ci (111 kBq) in the absence of 60 microg estradiol; format: ADME, organism-based; settings: in vivo; summary of the method: as §2
Rattus norvegicus [15] = assay: Biodistribution in spleen of immature female rat after 5 hour administration of 3 micro Ci (111 kBq) in the absence of 60 microg estradiol; format: ADME, organism-based; settings: in vivo; summary of the method: as §1
Rattus norvegicus [16] = assay: Biodistribution in uterus of immature female rat after 5 hour administration of 3 micro Ci (111 kBq) in the absence of 60 microg estradiol; format: ADME, organism-based; settings: in vivo; summary of the method: as §2
Rattus norvegicus [17] = assay: Biodistribution in lungs of immature female rat after 3 hour administration of 3 micro Ci (111 kBq) in the absence of 60 microg estradiol; format: ADME, organism-based, Lung; settings: in vivo; summary of the method: as §1
Rattus norvegicus [18] = assay: Biodistribution in uterus / spleen, muscle, lungs of immature female rat after 5 hour administration of 3 micro Ci (111 kBq) in the absence of 60 microg estradiol; format: ADME, organism-based; settings: in vivo; summary of the method: as §2
Rattus norvegicus [19] = assay: Biodistribution in fat of immature female rat after 1 hr administration of 3 micro Ci (111 kBq) in the absence of 60 microg estradiol; format: ADME, organism-based, Adipose tissue; settings: in vivo; summary of the method: as §3
Rattus norvegicus [20] = assay: Biodistribution in uterus / blood of immature female rat after 1 hr administration of 3 micro Ci (111 kBq) in the absence of 60 microg estradiol; format: ADME, organism-based; settings: in vivo; summary of the method: as §4
Rattus norvegicus [21] = assay: Biodistribution in spleen of immature female rat after 1 hr administration of 3 micro Ci (111 kBq) in the presence of (+E2); format: ADME, organism-based; settings: in vivo; summary of the method: as §1
Rattus norvegicus [22] = assay: Biodistribution in uterus / spleen, muscle, lungs of immature female rat after 1 hr administration of 3 micro Ci (111 kBq) in the absence of 60 microg estradiol; format: ADME, organism-based; settings: in vivo; summary of the method: as §4
Rattus norvegicus [23] = assay: Biodistribution in blood of immature female rat after 12 hour administration of 3 micro Ci (111 kBq) in the absence of 60 microg estradiol; format: ADME, organism-based; settings: in vivo; summary of the method: as §3
Rattus norvegicus [24] = assay: Biodistribution in uterus of immature female rat after 1 hr administration of 3 micro Ci (111 kBq) in the absence of 60 microg estradiol; format: ADME, organism-based; settings: in vivo; summary of the method: as §2
Rattus norvegicus [25] = assay: Biodistribution in muscle of immature female rat after 1 hr administration of 3 micro Ci (111 kBq) in the absence of 60 microg estradiol; format: ADME, organism-based, Muscle tissue; settings: in vivo; summary of the method: as §1
Rattus norvegicus [26] = assay: Biodistribution in muscle of immature female rat after 12 hour administration of 3 micro Ci (111 kBq) in the absence of 60 microg estradiol; format: ADME, organism-based, Muscle tissue; settings: in vivo; summary of the method: as §1
Rattus norvegicus [27] = assay: Biodistribution in muscle of immature female rat after 3 hour administration of 3 micro Ci (111 kBq) in the absence of 60 microg estradiol; format: ADME, organism-based, Muscle tissue; settings: in vivo; summary of the method: as §1
Rattus norvegicus [28] = assay: Biodistribution in blood of immature female rat after 3 hour administration of 3 micro Ci (111 kBq) in the absence of 60 microg estradiol; format: ADME, organism-based; settings: in vivo; summary of the method: as §3
Rattus norvegicus [29] = assay: Biodistribution in uterus / blood of immature female rat after 1 hr administration of 3 micro Ci (111 kBq) in the presence of (+E2); format: ADME, organism-based; settings: in vivo; summary of the method: as §4
Rattus norvegicus [30] = assay: Biodistribution in liver of immature female rat after 1 hr administration of 3 micro Ci (111 kBq) in the presence of (+E2); format: ADME, organism-based; settings: in vivo; summary of the method: as §3

| ID/g (Rattus norvegicus [1]) | ID/g (Rattus norvegicus [2]) | ID/g (Rattus norvegicus [3]) | ID/g (Rattus norvegicus [4]) | ID/g (Rattus norvegicus [5]) | ID/g (Rattus norvegicus [6]) | ID/g (Rattus norvegicus [7]) | ID/g (Rattus norvegicus [8]) | ID/g (Rattus norvegicus [9]) | RBA [10] | ID/g (Rattus norvegicus [11]) | ID/g (Rattus norvegicus [12]) | uterus-to-nontarget tissue uptake ratio (Rattus norvegicus [13]) | ID/g (Rattus norvegicus [14]) | ID/g (Rattus norvegicus [15]) | ID/g (Rattus norvegicus [16]) | ID/g (Rattus norvegicus [17]) | ID/g (Rattus norvegicus [19]) | uterus-to-blood ratio of %ID/g (Rattus norvegicus [20]) | ID/g (Rattus norvegicus [21]) | Compound | also measured |
| --- | --- | --- | --- | --- | --- | --- | --- | --- | --- | --- | --- | --- | --- | --- | --- | --- | --- | --- | --- | --- | --- |
| 0.24% | 145% | 0.5% | 0.44% | 4.11% | 0.67% | 0.48% | 304% | 0.34% | 36.8 | 0.85% | 0.67% | 0.88% | 3.45% | 0.57% | 4.39% | 0.46% | 1.3% | 8.35% | 0.69% | C[C@@H]1Cc2c(ccc(O)c2F)[C@H]2CC[C@@]3(C)[C@@H](CC[C@@]3(O)/C=C\I)[C@H]12 | ID/g (Rattus norvegicus [18]): 9.44%; ID/g (Rattus norvegicus [22]): 5.41%; ID/g (Rattus norvegicus [23]): 0.21%; ID/g (Rattus norvegicus [24]): 3.55%; ID/g (Rattus norvegicus [25]): 0.45%; ID/g (Rattus norvegicus [26]): 0.16%; ID/g (Rattus norvegicus [27]): 0.28%; ID/g (Rattus norvegicus [28]): 0.39%; uterus/blood %ID/g ratio (Rattus norvegicus [29]): 1.16%; ID/g (Rattus norvegicus [30]): 1.54% |
| 0.1% | 71.61% | 0.77% | 0.78% | 4.24% | 0.75% | 0.28% | 128% | 0.14% | 55.9 | 0.59% | 0.26% | 1.17% | 0.43% | 0.17% | 1.82% | 0.57% | 2.97% | 5.42% | 0.51% | C[C@]12CC[C@@H]3c4ccc(O)c(F)c4CC[C@H]3[C@@H]1CC[C@@]2(O)/C=C/I | uterus to nontarget tissue ratio (Rattus norvegicus [18]): 10.41%; uterus-to-nontarget tissue uptake ratio (Rattus norvegicus [22]): 6.39%; ID/g (Rattus norvegicus [23]): 0.16%; ID/g (Rattus norvegicus [24]): 3.75%; ID/g (Rattus norvegicus [25]): 0.46%; ID/g (Rattus norvegicus [26]): 0.06%; ID/g (Rattus norvegicus [27]): 0.31%; ID/g (Rattus norvegicus [28]): 0.96%; uterus/blood %ID/g ratio (Rattus norvegicus [29]): 1.02%; ID/g (Rattus norvegicus [30]): 3.06% |
| 0.23% | 61% | 1.14% | 0.38% | 5.29% | 1.86% | 0.77% | 70% | 0.56% | 36.4 | 0.95% | 0.89% | 0.85% | 3.02% | 0.8% | 6.44% | 0.93% | 0.03% | 12.53% | 1.29% | C[C@@H]1Cc2c(ccc(O)c2F)[C@H]2CC[C@@]3(C)[C@@H](CC[C@@]3(O)/C=C/I)[C@H]12 | uterus to nontarget tissue ratio (Rattus norvegicus [18]): 9.38%; uterus-to-nontarget tissue uptake ratio (Rattus norvegicus [22]): 5.03%; ID/g (Rattus norvegicus [23]): 0.17%; ID/g (Rattus norvegicus [24]): 4.71%; ID/g (Rattus norvegicus [25]): 0.75%; ID/g (Rattus norvegicus [26]): 0.16%; ID/g (Rattus norvegicus [27]): 0.43%; ID/g (Rattus norvegicus [28]): 0.32%; uterus/blood %ID/g ratio (Rattus norvegicus [29]): 2.68%; ID/g (Rattus norvegicus [30]): 5.84% |
